In series [1] the test system is cucumber powdery mildew (CPM, Sphaerotheca fuliginea). Particulars: in vivo.
Series [2] concerns Phytophthora capsica. The format is cell-based. Particulars: 1.56 mg/L.
For series [3], the target named is porcine SDH (Sus scrofa, UniProt A5GZW8+D0VWV4+Q007T0). The series can be described thus: SDH activity assay. Format: biochemical. Particulars: read-out: Ki, Porcine; inhibition constant against porcine SDH.
In series [4] the test system is FHB (Fusarium graminearum). The note with it: in vivo.
For series [5], the system named is wheat powdery mildew (WPM, Erysiphe graminis). The format is in vivo. The note with it: greenhouse.
The test system of series [6] is Fusarium pseudograminearum. Format: cell-based.
Series [7] concerns Phytophthora infestans. The format is cell-based.
Series [8] has as its system zebrafish (Brachydanio rerio H-B.). The series can be described thus: Acute toxicity zebrafish, static test. The format is in vivo. In a few lines: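 Juvenile zebrafish (not sexually mature) held at 22–23 °C on a 16–8 h light-dark cycle. Static exposure followed the national fish acute toxicity guideline. Definitive test used 1.20, 1.00, 0.833, 0.694, 0.578 and 0.482 mg a.i./L, with dechlorinated tap water as blank control. One replicate of 10 fish per group.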

Series [9] relates to Fusarium graminearum. Format: cell-based.
Series [10] in a line: Average thousand grain weight and yield increase, FHB field trial. The format is in vivo, wheat. Particulars: 150 g a.i./ha. The method in brief: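 Field plots (20 m2) in Huai'an, wheat variety yannong 1212, with Fusarium graminearum head blight. Test compound as 10% emulsifiable concentrate at 112.5, 150 and 180 g a.i./ha, sprayed at early and peak anthesis. Commercial fungicides served as positive controls and water as negative control. Five-point sampling, 100 mature spikes per point, pooled, air-dried and threshed. 1000 random grains weighed, three replicates per treatment.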

The test system of series [11] is deoxynivalenol (DON) content. Format: in vivo, wheat. Particulars: field; for DON content: wheat flour.
Series [12] deals with Alternaria solani. The format is cell-based. Particulars: 1.56 mg/L.
The subject of series [13] is Ustilaginoidea virens. Format: cell-based. The note with it: 1.56 mg/L.
The test system of series [14] is Exserohilum turcicum. Format: cell-based. Particulars: 1.56 mg/L.
Series [15] relates to Sclerotinia sclerotiorum. Format: cell-based. Particulars: 1.56 mg/L.
The target in series [16] is ScSDH (Saccharomyces cerevisiae, UniProt P21801+P33421+P37298+Q00711). Briefly: SDH activity assay. Format: biochemical.
Chain of ScSDH (Q00711 29-640): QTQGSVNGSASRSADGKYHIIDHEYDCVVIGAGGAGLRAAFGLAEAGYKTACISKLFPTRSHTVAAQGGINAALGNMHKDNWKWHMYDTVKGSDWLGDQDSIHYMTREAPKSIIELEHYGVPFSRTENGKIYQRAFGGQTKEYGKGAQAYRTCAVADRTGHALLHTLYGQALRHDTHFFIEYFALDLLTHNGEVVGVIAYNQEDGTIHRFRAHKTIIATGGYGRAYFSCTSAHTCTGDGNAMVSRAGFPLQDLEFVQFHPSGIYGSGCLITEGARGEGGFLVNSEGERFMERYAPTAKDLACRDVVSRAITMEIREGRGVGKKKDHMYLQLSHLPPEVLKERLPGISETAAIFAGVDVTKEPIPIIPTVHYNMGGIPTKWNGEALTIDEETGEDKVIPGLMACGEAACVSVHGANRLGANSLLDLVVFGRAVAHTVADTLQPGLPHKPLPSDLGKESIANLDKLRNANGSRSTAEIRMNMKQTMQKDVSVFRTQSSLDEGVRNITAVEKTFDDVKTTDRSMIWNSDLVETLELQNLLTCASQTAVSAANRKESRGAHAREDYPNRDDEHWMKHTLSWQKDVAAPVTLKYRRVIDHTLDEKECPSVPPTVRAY
Chain of ScSDH (P21801 21-266): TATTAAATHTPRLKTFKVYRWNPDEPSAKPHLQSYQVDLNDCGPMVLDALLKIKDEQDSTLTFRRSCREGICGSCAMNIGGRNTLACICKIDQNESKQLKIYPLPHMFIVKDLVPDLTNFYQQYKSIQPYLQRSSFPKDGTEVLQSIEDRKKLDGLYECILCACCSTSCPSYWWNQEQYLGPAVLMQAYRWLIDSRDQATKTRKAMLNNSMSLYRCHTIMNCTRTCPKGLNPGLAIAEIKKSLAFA
Chain of ScSDH (P33421 51-198): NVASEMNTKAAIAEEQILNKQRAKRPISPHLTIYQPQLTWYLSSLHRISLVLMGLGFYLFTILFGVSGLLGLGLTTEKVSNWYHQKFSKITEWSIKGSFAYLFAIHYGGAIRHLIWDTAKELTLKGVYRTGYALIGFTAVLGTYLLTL
Chain of ScSDH (P37298 32-181): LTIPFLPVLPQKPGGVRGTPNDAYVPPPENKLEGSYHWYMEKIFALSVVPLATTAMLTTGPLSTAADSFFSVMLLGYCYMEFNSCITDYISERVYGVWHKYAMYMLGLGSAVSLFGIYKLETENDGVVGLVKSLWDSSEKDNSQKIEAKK
For series [17], the system named is WPM (Erysiphe graminis). Format: in vivo. Particulars: WPM field trial, 187.5 g a.i./ha.
Series [18] has as its system Fusarium oxysporum. The format is cell-based. The note with it: 1.56 mg/L.
For series [19], the system named is Alternaria alternata. Format: cell-based. Particulars: 1.56 mg/L.

Molecules are shown by their SMILES. In brackets after ≈: the same amount, converted by molar mass. Like-named read-outs stand apart in the source and are kept apart here.

For orientation: EC50 means the midpoint of the concentration-response curve. As usually defined, the Ki is a dissociation constant, usually derived from enzyme kinetics or from competition with a known ligand. For orientation: IC50 means the point on the concentration scale where inhibition reaches its midpoint. A low value points to inhibition by little substance.

Chain of porcine SDH (Q0QF01 43-664 partner): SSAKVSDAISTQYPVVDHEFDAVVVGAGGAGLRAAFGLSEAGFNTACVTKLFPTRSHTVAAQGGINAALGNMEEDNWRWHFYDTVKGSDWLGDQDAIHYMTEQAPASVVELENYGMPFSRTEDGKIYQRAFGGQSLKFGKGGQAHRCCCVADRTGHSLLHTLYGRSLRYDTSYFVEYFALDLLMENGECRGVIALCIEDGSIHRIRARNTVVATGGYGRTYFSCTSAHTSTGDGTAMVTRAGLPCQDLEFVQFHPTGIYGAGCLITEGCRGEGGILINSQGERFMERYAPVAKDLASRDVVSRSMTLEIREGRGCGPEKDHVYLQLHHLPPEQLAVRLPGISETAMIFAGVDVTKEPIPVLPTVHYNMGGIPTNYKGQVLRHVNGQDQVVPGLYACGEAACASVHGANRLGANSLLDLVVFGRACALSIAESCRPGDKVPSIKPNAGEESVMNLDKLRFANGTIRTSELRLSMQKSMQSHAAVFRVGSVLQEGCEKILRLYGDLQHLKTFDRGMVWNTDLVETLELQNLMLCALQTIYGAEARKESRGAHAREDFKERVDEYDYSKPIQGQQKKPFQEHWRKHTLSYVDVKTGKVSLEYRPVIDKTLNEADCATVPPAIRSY
Chain of porcine SDH (Q007T0 29-280): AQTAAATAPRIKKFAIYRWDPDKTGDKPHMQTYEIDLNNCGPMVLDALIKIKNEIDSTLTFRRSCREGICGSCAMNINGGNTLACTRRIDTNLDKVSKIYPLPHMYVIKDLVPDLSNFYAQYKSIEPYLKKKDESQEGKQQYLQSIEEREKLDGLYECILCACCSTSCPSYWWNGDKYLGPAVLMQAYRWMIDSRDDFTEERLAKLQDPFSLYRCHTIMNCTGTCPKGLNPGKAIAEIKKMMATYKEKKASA
Chain of porcine SDH (D0VWV4 30-169): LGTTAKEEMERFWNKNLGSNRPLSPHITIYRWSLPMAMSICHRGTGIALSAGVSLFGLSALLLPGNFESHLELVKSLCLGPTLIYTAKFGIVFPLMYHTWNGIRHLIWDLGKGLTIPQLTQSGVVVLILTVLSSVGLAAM
Chain of porcine SDH (A5GZW8 57-159 limits assumed): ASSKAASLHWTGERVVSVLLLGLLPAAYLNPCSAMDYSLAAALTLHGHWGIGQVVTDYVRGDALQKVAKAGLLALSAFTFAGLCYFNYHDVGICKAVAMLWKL

For `C=C(CN(C(=O)c1c(C(F)F)nn(C)c1F)C1CC1)c1ccc(Cl)cc1Cl` [E8, enprocymid], the entries for the concentration for a half-maximal effect (EC50) in [1] and in [5] (WPM) were 0.5431 mg/L (≈ 1.3 µM) and 0.0462 mg/L (≈ 0.11 µM), respectively. The “inhibition rate (%), Pc” value in series [2] amounted to 76.33%. The Ki in [3] was found to be 281 ± 14 nM; in series [16] (read-out: Ki, Yeast, inhibition constant against ScSDH) it was 19 ± 1 nM. For the same compound, the “Control efficiency (%)” value in series [4] is 88.81%; in series [17], 92.38%. The “activity against WPM relative to PYD” value in series [5] is given as “over 20 fold”. Further, the “inhibition rate (%), Fp” value in series [6] is 85.33%. Besides, the “inhibition rate (%), Pi” value in [7] is recorded as 81.97%. The Toxicity level result in [8] (by LC50 (96 h)) is listed as “moderately toxic”. In addition, the “LC50 (96 h)” value in series [8] (static test, 96 h) was 1.01 mg a.i./L. In addition, in series [9], the “inhibition rate (%), Fg” value is recorded as 97.31%. For the same compound, the “Yield increase rate (%)” value in series [10] turned out to be 10.18%. Further, the “DON inhibition rate (%)” value is 86.05% in series [11] (150 g a.i./ha) and 89.40% in series [11] (180 g a.i./ha). For the same compound, the “DON content” value is given as 217.5 µg/kg in [11] (150 g a.i./ha) and 165.3 µg/kg in series [11] (180 g a.i./ha). Besides, in series [12], the “inhibition rate (%), As” value turned out to be 80.00%. The “inhibition rate (%), Uv” value in series [13] is recorded as 100.00%. Moreover, the “inhibition rate (%), Et” value in series [14] turned out to be 100.00%. In series [15], the “inhibition rate (%), Ss” value was 74.67%. Moreover, the “potency relative to PYD (IC50)” value in series [16] (E8 IC50 vs PYD IC50, ScSDH) is given as ~1.3 fold. Further, the midpoint of inhibition in series [16] (against ScSDH), the IC50, lay at 30 ± 3 nM. Besides, in series [16] (ratio of Ki for porcine SDH and ScSDH), the Species selectivity worked out at 14.78. Besides, the “inhibition rate (%), Fo” value in series [18] worked out at 87.33%. In series [19], the “inhibition rate (%), Aa” value was 95.67%.

For the compound `CC(C)(C)C(O)(CCc1ccc(Cl)cc1)Cn1cncn1` (centres unmarked) [tebuconazole], the “Control efficiency (%)” value in series [4] was 84.45%.

Turning to `OCC1=C[C@H](N[C@H]2C[C@H](CO)[C@@H](O[C@@H]3O[C@H](CO)[C@@H](O)[C@H](O)[C@H]3O)[C@H](O)[C@H]2O)[C@H](O)[C@@H](O)[C@@H]1O` [validamycin], the “Control efficiency (%)” value in series [4] is 48.42%.
